Results taken from ChEMBL document CHEMBL5360632, “Quinazolinone Compounds Have Potent Antiviral Activity against Zika and Dengue Virus” (J Med Chem, 2023).
Active and inactive are the calls of the source. No cut-off for these calls is given here.

What was measured:
[1] = test system: Zika virus; experiment: Antiviral activity against ZIKV FLR infected in human U87 cells assessed as inhibition of viral replication at 3 uM pretreated with compounds for 2 hrs followed by replacement with fresh medium containing compound and measured after 48 hrs by MTT assay relative to control; assay type: functional; conditions: U-87 MG, time 50 hrs
Method in brief: (§1)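 Monolayers of 2 × 10^4 cells/well in DMEM with 2% FBS. Infected at 0.1 MOI together with compound for 2h. Wells washed with PBS, then fresh medium with compound added in duplicate and incubated 48h at 37 °C. Supernatant titred by end-point dilution: half-log dilutions on Vero monolayers in quadruplicate for 5–7 days, CPE by microscope then MTT. TCID50 compared with untreated; EC50 from dose-response fit of ≥2 independent experiments.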

[2] = test system: Zika virus; experiment: Antiviral activity against ZIKV FLR infected in Vero cells assessed as reduction in NS3 viral protein level at 1 to 3 uM incubated for 48 hrs by Western blot analysis; assay type: functional, organism-based; conditions: dose 1-3 µM
Method in brief: (§2)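 8 × 10^5 Vero cells infected at MOI 0.1 for 2h. Virus removed and cells cultured 48h in fresh medium with 2% FBS plus compound. Cells lysed in ice-cold RIPA buffer and equal total protein separated by SDS-PAGE, then transferred to PVDF. Probed with antibodies to ZIKV NS3, capsid and NS5, with β-actin as loading reference.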

[3] = test system: Zika virus; experiment: Antiviral activity against ZIKV […] infected in Vero cells assessed as reduction in viral titer at 1 uM preinoculated virus for 2 hrs with cells followed by washout of unattached viruses and further incubated with compound for 46 hrs starting from 2 hrs post washout by MTT assay relative to control; assay type: functional; design: scale not given: the % may be the effect or the level left
Method in brief: (§3)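 Cells inoculated with 0.1 MOI virus for 2h, then unattached virus removed by PBS wash. Compound at 1 μM added either right after washout (0h-posttreatment) or 2h after washout (2h-posttreatment). Incubated to 48h at 37 °C, then supernatant TCID50 determined by end-point dilution with CPE/MTT read-out in quadruplicate on Vero cells, relative to untreated.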

[4] = test system: Zika virus; experiment: (§4) Antiviral activity against ZIKV FLR infected in Vero cells assessed as inhibition of viral replication by measuring reduction in cytopathic effect at 1 uM preincubated with compounds for 2 hrs followed by replacement with fresh media containing compounds and further incubated for 48 hrs in presence of 1 mM GSH by MTT assay; assay type: functional, organism-based; conditions: time 50.0 hrs; method in brief: as §1
[5] = test system: Zika virus; experiment: as §4, with “>=3” for “1”, “measured after” for “further incubated for”, “hrs” for “hrs in presence of 1 mM GSH”, “assay relative to control” for “assay”; assay type: functional; design: scale not given: the % may be the effect or the level left; conditions: time 50 hrs; method in brief: as §1
[6] = test system: Zika virus; experiment: Antiviral activity against ZIKV FLR infected in mosquito C6/36 cells assessed as inhibition of viral replication pretreated with compounds for 2 hrs followed by replacement with fresh medium containing compound and measured after 48 hrs bt MTT assay; assay type: functional, organism-based; method in brief: as §1
[7] = test system: Zika virus; experiment: as §4, with “10” for “1”, “measured after” for “further incubated for”, “hrs” for “hrs in presence of 1 mM GSH”, “assay relative to control” for “assay”; assay type: functional; conditions: time 50 hrs; method in brief: as §1
[8] = test system: Zika virus; experiment: Antiviral activity against ZIKV FLR infected in human U87 cells assessed as inhibition of viral replication at 10 uM pretreated with compounds for 2 hrs followed by replacement with fresh medium containing compound and measured after 48 hrs by MTT assay relative to control; assay type: functional; conditions: U-87 MG, time 50 hrs; method in brief: as §1
[9] = test system: Zika virus; experiment: (§5) Antiviral activity against ZIKV HN16 infected in Vero cells assessed as inhibition of viral replication by measuring reduction in cytopathic effect preincubated with compounds for 2 hrs followed by replacement with fresh media containing compounds and measured after 48 hrs by MTT assay; assay type: functional, organism-based; method in brief: as §1
[10] = test system: Zika virus; experiment: Antiviral activity against ZIKV FLR infected in human U87 cells assessed as inhibition of viral replication at 1 uM pretreated with compounds for 2 hrs followed by replacement with fresh medium containing compound and measured after 48 hrs by MTT assay relative to control; assay type: functional; conditions: U-87 MG, time 50 hrs; method in brief: as §1
[11] = test system: dengue virus type 3; experiment: Antiviral activity against Dengue virus serotype 3 7431 infected in Vero cells assessed as inhibition of viral replication pretreated for 2 hrs followed by replacement with fresh medium containing compound and measured after 48 hrs by MTT assay; assay type: functional, organism-based; conditions: Dengue virus, 7431, Vero; method in brief: as §1
[12] = test system: U-87 MG; experiment: Cytotoxicity against human U87 cells assessed as reduction in cell viability; assay type: toxicity, cell-based; conditions: u-87mg atcc
[13] = test system: dengue virus type 2; experiment: Antiviral activity against Dengue virus serotype 2 K0049 infected in Vero cells assessed as inhibition of viral replication pretreated for 2 hrs followed by replacement with fresh medium containing compound and measured after 48 hrs by MTT assay; assay type: functional, organism-based; method in brief: as §1
[14] = test system: Zika virus; experiment: as §5, with “FLR” for “HN16”, “effect at 0.3 uM” for “effect”, “assay relative to control” for “assay”; assay type: functional; design: scale not given: the % may be the effect or the level left; conditions: time 50 hrs; method in brief: as §1
[15] = test system: Zika virus; experiment: as §5, with “FLR” for “HN16”, “effect at 1 uM” for “effect”, “assay relative to control” for “assay”; assay type: functional; conditions: time 50 hrs; method in brief: as §1
[16] = test system: Zika virus; experiment: Antiviral activity against ZIKV FLR infected in Vero cells assessed as reduction in number of viral RNA copies by qRT-PCR analysis; assay type: functional, organism-based; conditions: dose 0.3-10 µM
Method in brief: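 Viral RNA measured in cell supernatant after compound treatment. Copies/mL calculated from a standard curve.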

[17] = test system: Zika virus; experiment: Antiviral activity against ZIKV FLR infected in Vero cells assessed as inhibition of viral replication by measuring reduction in cytopathic effect preincubated with compounds for 2 hrs followed by replacement with fresh media containing compounds and measured after 48 hrs by MTT assay; assay type: functional, organism-based; method in brief: as §1
[18] = test system: Zika virus; experiment: Antiviral activity against ZIKV FLR infected in Vero cells assessed as reduction in viral titer at 1 uM preinoculated virus for 2 hrs with cells followed by washout of unattached viruses and further incubated with compound for 48 hrs by MTT assay relative to control; assay type: functional; design: scale not given: the % may be the effect or the level left; method in brief: as §3
[19] = test system: Zika virus; experiment: Antiviral activity against ZIKV FLR infected in human U87 cells assessed as inhibition of viral replication pretreated with compounds for 2 hrs followed by replacement with fresh medium containing compound and measured after 48 hrs by MTT assay; assay type: functional, organism-based; conditions: U-87 MG; method in brief: as §1
[20] = test system: Zika virus; experiment: Antiviral activity against ZIKV FLR infected in Vero cells assessed as reduction in NS5 viral protein level at 1 to 3 uM incubated for 48 hrs by Western blot analysis; assay type: functional, organism-based; conditions: dose 1-3 µM; method in brief: as §2
[21] = test system: Zika virus; experiment: Antiviral activity against ZIKV FLR infected in Vero cells assessed as reduction in capsid protein level at 1 to 3 uM incubated for 48 hrs by Western blot analysis; assay type: functional, organism-based; conditions: dose 1-3 µM; method in brief: as §2
[22] = test system: Zika virus; experiment: Antiviral activity against ZIKV FLR infected in human U87 cells assessed as inhibition of viral replication at 0.3 uM pretreated with compounds for 2 hrs followed by replacement with fresh medium containing compound and measured after 48 hrs by MTT assay relative to control; assay type: functional; conditions: U-87 MG, time 50 hrs; method in brief: as §1

In the case of `COc1cccc(/C=C/c2nc3ccc(N4CCOCC4)cc3c(=O)n2-c2cccc(C(C)(C)C)c2)n1`, the inhibition at 3 µM [1] is reported as 99%, the Activity [2] is reported as “Active” and the Activity [3] is reported as 68%. For the same molecule, the Activity [4] was “Active”, the Activity [5] was over 99.9% and the EC50 [6] was 230 nM. It also gave an inhibition at 10 µM [7] of 99.9%, an inhibition at 10 µM [8] of over 99.9% and an EC50 [9] of 86 nM. For the same molecule, the inhibition at 1 µM [10] was 97%, the EC50 [11] was 120 nM and the CC50 [12] was over 20000 nM. For the same molecule, the EC50 [13] was 210 nM, the Activity [14] was 68% and the inhibition at 1 µM [15] was 90%. The Activity [16] was “Dose-Dependent Effect”, the EC50 [17] was 180 nM and the Activity [18] was 68%. For the same molecule, the EC50 [19] was 100 nM, the Activity [20] was “Active” and the Activity [21] was “Active”. The inhibition at 0.3 µM [22] was 90%.
